High-throughput results (PubChem BioAssay)
This is one part of a sample in which hits are shown more often than they occur.
Ab BasE inh: inhibitors of Acinetobacter baumannii siderophore enzyme BasE; purified BasE, fluorescence polarization binding displacement; inhibition, % (no concentration beside the values); actives 0.1% (n = 84,000); in the data active = inhibition above about 25%, passing the limit was not always enough;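 note: 0% = negative plate control signal and 100% = positive plate control signal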
KSHV LANA nucl: LANA-nucleosome interaction inhibition. FITC-LANA1-23 / chicken nucleosome fluorescence polarization; stronger effect = lower value. z-score (no concentration beside the values). actives 0.3% (n = 51,000);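 active = both repeat wells score below -2 in polarization z-score versus plate sample wells, excluding overly bright wells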
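Assay system: FITC-LANA peptide and chicken nucleosomes; input: 240 nM purified chicken nucleosomes (480 nM peptide binding sites), final; also added: 50 nM FITC-LANA1-23 probe; medium: TEN-BT buffer, pH 7.5; doses: pin-transferred compound, 100 nL; times: 10–45 min, room temperature; technique: fluorescence polarization; replication: duplicates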
Active calls of the source: *; / = no result shown; ! = not active in a repeat.

SMILES	Ab BasE inh	KSHV LANA nucl
CC1CC2c3cccc(C(=O)O)c3C(=O)N2c2ccc(F)cc21 (stereo unspecified)	1	/
CCC(C)NC(=O)Cn1ncc2c1-c1ccccc1OC2 (stereo unspecified)	-1	-1.7
O=C(Cc1nc2ccccc2s1)c1ccc(O)cc1O	22	/
CCCC(NC(=O)c1ccc(N(C)Cc2cnc3nc(N)nc(N)c3n2)cc1)C(=O)O (stereo unspecified)	/	-0.16
Cc1ccc(C)c(OCCn2cc(/C=C3\C(=N)N4N=C(S(C)(=O)=O)SC4=NC3=O)c3ccccc32)c1	8	-0.034
N#CC1=C2SCN(Cc3ccccc3)CN2C(=O)CC1c1cccs1 (stereo unspecified)	-1	-0.44
C/C(=N\O)C12CC3(C)CC(C)(CC(C)(C3)C1)C2	-1	/
CC1=CC(C)=NC2Nc3c(C)cc(C)cc3C(=N)C12 (stereo unspecified)	5	-2.2*
N#C/C(=C/c1ccc(-c2ccc(S(N)(=O)=O)cc2)o1)C(=O)Nc1cc(Cl)ccc1Cl	30	-5.7*
COc1cccc2c1C(=O)c1c(O)c3c(c(O)c1C2=O)C[C@@](O)(C(=O)CO)C[C@@H]3OC1C[C@H](N)[C@H](O)[C@H](C)O1 (stereo partly specified)	/	-7.5*
Cn1c(Cc2ccc(Cl)cc2)nc2ccccc21	-2	-1
O=C(O)CCC(C(=O)O)N1C(=O)/C(=C/C=C/c2ccco2)SC1=S (stereo unspecified)	9	-2.2*
O=C(Nc1ccccc1Cl)c1ccc(-n2cnnc2)cc1Cl	3	-0.15
NC(=O)CC12CC3CC(C1)CC(CC(N)=O)(C3)C2	57*	1.3
Cc1ccc(/C=N/c2sccc2C#N)cc1	/	-6.5*
CCN1CC=C2C(C#N)=C(N)C(C#N)(C#N)C(c3ccc(OC)c4ccccc34)C2C1 (stereo unspecified)	0	-0.78
CC(C)(C)CC(C)(C)NC(=O)Nc1cccc(Cl)c1	2	-2*
Nn1c(NNC(=O)c2ccccc2)nnc(-c2cccs2)c1=O	2	/
O=C(COC(=O)c1cc2c(s1)CCCCC2)c1cccs1	0	/
Cn1nc(-c2ccccc2)ccc1=O	3	-0.68
Cc1cc(O)c(Cc2c(O)cc(C)n(C)c2=O)c(=O)n1C	1	-2.4*
COCCNC(=O)c1ccc(CS(=O)(=O)Cc2ccc(C)cc2)o1	2	0.077
N#C/C(=C\c1ccco1)C(N)=S	-2	/
CC(=O)NN1C(=O)c2cccc3c(N(C)C)ccc(c23)C1=O	32*	/
CC1CCCCN1C(=S)NC1CCCC1 (stereo unspecified)	3	0.63
SMILES	Ab BasE inh	KSHV LANA nucl
CCN(CC)C(=O)Cn1cc(/C=C2\C(=O)NC(=O)N(CC)C2=O)c2ccccc21	1	-2.7*
CCCn1c(SCC(=O)Nc2ccccc2C(F)(F)F)nnc1-c1ccoc1C	-2	-1
C1CCCN(c2nc3nonc3nc2N2CCCCCC2)CC1	0	-0.2
CS(=O)c1scc(-c2ccc(Cl)cc2)c1C#N (stereo unspecified)	29*	0.89
COc1ccc(-c2csc(/C(C#N)=C(\O)CSc3nnc(-c4ccccc4F)n3C3CC3)n2)cc1OC	-2	/
CCN(Cc1nc2ccccc2c(=O)[nH]1)Cc1nc2cc(C(F)(F)F)ccc2c(=O)[nH]1	-1	/
CCn1c(SCC(=O)c2ccccc2)nnc1-c1ccc(OC)cc1	4	/
Cc1cccc(NC(=S)NC(C)(C)C)c1	2	-0.8
O=C(O)CCc1ccc(-c2ccc(F)cc2)n1CC1CCCO1 (stereo unspecified)	-2	2.7
Cc1ccc(C)n1-c1ccsc1C(=O)O	18	-3.7*
COc1ccc(-c2csc(-n3[nH]c(C)c(C(c4ccc(Cl)cc4)C(C#N)C(N)=O)c3=O)n2)cc1 (stereo unspecified)	35*	-0.008
N#CCCN(/N=C/c1ccccc1)C1=NS(=O)(=O)c2ccccc21	3	/
CC(C)N1C(=O)C2C(c3ccco3)NN(Cc3ccccc3)C2C1=O (stereo unspecified)	4	0.85
c1cnc2c(c1)NC1(CCCCC1)N2	29	-3.6*
Cc1ccc(-c2c(CN3CCN(C)CC3)csc2C)cc1	-4	0.44
CCOC(=O)c1cc(-c2ccc(/C=C(\C#N)C(N)=C(C#N)C#N)o2)ccc1Cl	6	-4.5*
CC1(C)CCC[C@]2(C)C3CC(=O)OC3CCC12 (stereo partly specified)	2	0.015
CC(=O)N1N=C(c2cccc(I)c2)OC1c1ccncc1 (stereo unspecified)	59*	-0.15
CCOC(=O)C(C)n1nc(C)c2c(C)n(-c3ccccc3)nc2c1=O (stereo unspecified)	-2	-0.29
O=C(O)c1cccn2nnnc12	0	-2.3*
CCc1ccc(C2=NN(C(=O)CCC(=O)O)C(c3ccco3)C2)cc1 (stereo unspecified)	1	/
O=S(=O)(c1ccc(-c2cc(C(F)(F)F)no2)s1)N1CCCc2ccccc21	1	/
O=c1ccc(-c2ccccc2)nn1Cc1ccncc1	77*	-1.3
CC(C)NC(=O)c1ccc2c(=O)n(CCc3ccccc3)c(=O)[nH]c2c1	0	-0.41
O=C(CN(CC(=O)N1CCOCC1)S(=O)(=O)c1ccc2ccccc2c1)N1CCOCC1	-1	/
SMILES	Ab BasE inh	KSHV LANA nucl
Cc1ccc2c(c1)C(C(=O)O)=Cc1ccccc1O2	-5	1.5
CCCCc1cc(=O)oc2c(CN(C)C)c(O)ccc12	20	0.71
COCCNC(=O)c1cc(Br)c(C)c(C)c1C	2	-2.4*
CC(C)OC(=O)c1oc2c(O)c(O)ccc2c(=O)c1-c1cnn(-c2ccccc2)c1	21	0.25
CC(=O)OCCNc1cc(Cl)c2noc3c2c1C(=O)c1ccccc1-3	8	-3.7*
OCCN(CCO)c1nc(N2CCCCC2)c2nc(N(CCO)CCO)nc(N3CCCCC3)c2n1	36*!	-2.3*!
CC(C)C(C(=O)O)N1C(=O)/C(=C/C=C/c2ccco2)SC1=S (stereo unspecified)	24	0.004
O=C(Nc1cccc(-c2nn[nH]n2)c1)c1cccc(C(F)(F)F)c1	0	-0.21
COc1ccc(N/C(C)=C/C(=O)c2ccccc2)cc1	0	-0.32
CCN(CC)c1ccc(/C=C2\N=C(SC)SC2=O)cc1	9	-2.6*
Cn1cccc1/C=C1/SC(=S)N(c2ccc(C(=O)O)cc2)C1=O	-37	-0.2
C/C(=N\NC(=O)c1ccc(O)cc1)c1ccc(S(=O)(=O)NCc2ccco2)cc1	29*	/
COc1cccc(C(=O)N2CCN(c3ccccc3)CC2)c1	3	/
Cc1cccc(N2C(=O)c3cccc4c(N5CCNCC5)ccc(c34)C2=O)c1	15	-0.45
C1CNCCN1	-2	1.5
CCc1nc2ccc(C(=O)NCCc3ccco3)cc2nc1CC	2	-2.2*
CCCCSC1=C(C#N)C(=O)NC(c2ccc(OC)cc2)S1 (stereo unspecified)	4	-0.36
CN1CCN(C(=O)c2ccc3c(c2)S(=O)(=O)c2ccccc2C3=O)CC1	1	/
O=C1CN(C(=O)CC2c3ccccc3-c3ccccc32)CC(=O)N1	43*	-0.66
N#Cc1cnn2c(N)c(-c3ccccc3)cnc12	/	-0.24
O=C(CCN1C(=O)/C(=C\c2ccco2)SC1=S)NN1CCOCC1	-1	2.3
O=C1CC(c2ccccc2O)=NN1	27*	/
S=c1[nH]nc(CCCOc2ccc(Cl)cc2Cl)o1	3	1.1
CSC1=N/C(=C\c2ccccc2)C(=O)S1	2	-0.56
O=C(O)c1ccccc1O	-1	0.21
CN1C/C(=N\S(=O)(=O)c2ccccc2)N(C)C1=O	-2	0.049
CC(=O)Nc1ccc(N/C(C)=C/C(=O)c2cccnc2)cc1	39*	-0.39
C/C(N)=C(/C#N)C(=O)CSc1nc2ccc(Br)cc2c(=O)n1Cc1ccco1	-8	/
O=C(O)CCc1ccc(-c2ccc(F)cc2)n1CCC(=O)O	2	-2.1*
Cn1c(SCC(=O)N/N=C2/CC3CCC2(C)C3(C)C)nnc1-c1ccco1 (stereo unspecified)	-1	/
